From ChEMBL document CHEMBL2169743, “Identification of novel 2-((1-(benzyl(2-hydroxy-2-phenylethyl)amino)-1-oxo-3-phenylpropan-2-yl)carbamoyl)benzoic acid analogues as BMP-2 stimulators” (J Med Chem, 2012)
Activity calls are given as the source filed them. The rule behind the calls is not given here.

Tests used:
[1] = system: Calvarial osteoblast; test: Osteogenic activity in Sprague-Dawley rat calvarial osteoblasts assessed as BMP-2 mRNA expression at 0.1 to 1000 nM after 48 hrs by qPCR analysis relative to control; format: functional, cell-based
[2] = system: Calvarial osteoblast; test: Osteogenic activity in Sprague-Dawley rat calvarial osteoblasts assessed as BMP-2 level at 1000 nM after 48 hrs by ELISA relative to control; format: functional
[3] = system: Calvarial osteoblast; test: Osteogenic activity in Sprague-Dawley rat calvarial osteoblasts assessed as BMP-2 level at 100 nM after 48 hrs by ELISA relative to control; format: functional
[4] = system: Calvarial osteoblast; test: Osteogenic activity in Sprague-Dawley rat calvarial osteoblasts assessed as BMP-2 level at 10 nM after 48 hrs by ELISA relative to control; format: functional
[5] = system: Calvarial osteoblast; test: Osteogenic activity in Sprague-Dawley rat calvarial osteoblasts assessed as BMP-2 level at 1 nM after 48 hrs by ELISA relative to control; format: functional
[6] = system: Calvarial osteoblast; test: Osteogenic activity in Sprague-Dawley rat calvarial osteoblasts assessed as BMP-2 level at 0.1 nM after 48 hrs by ELISA relative to control; format: functional
[7] = system: MC3T3-E1; test: Inhibition of 20S proteasome in mouse MC3T3-E1 cells at 100 nM after 48 hrs by Bradford assay; format: cell-based
Summary of the method: (§1)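 MC3T3-E1 cells seeded at 2 × 10⁶/well and treated for 48 h. Lysed in HEPES pH 7.5/EDTA/NaCl/1% Triton X-100 on ice; protein measured by Bradford. 10 μg lysate incubated with fluorogenic 20S proteasome substrate for 1 h at 37 °C in the dark, fluorescence read at 380/460 nm. Lactacystin 25 μM as reference. Mean ± SEM, three independent experiments.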

[8] = system: MC3T3-E1; test: Inhibition of 20S proteasome in mouse MC3T3-E1 cells after 48 hrs by Bradford assay; format: cell-based; summary of the method: as §1
[9] = system: Rattus norvegicus; test: Toxicity in Sprague-Dawley rat assessed as effect on cuspid valve BMP-7 mRNA expression at 1 to 5 mg/kg/day after 2 weeks by qPCR analysis relative to vehicle-treated control; format: organism-based; settings: in vivo, 336 h
[10] = system: Rattus norvegicus; test: Toxicity in Sprague-Dawley rat assessed as effect on cuspid valve BMP-4 mRNA expression at 1 to 5 mg/kg/day after 2 weeks by qPCR analysis relative to vehicle-treated control; format: organism-based; settings: in vivo, 336 h
[11] = system: Rattus norvegicus; test: Toxicity in Sprague-Dawley rat assessed as effect on cuspid valve BMP-2 mRNA expression at 1 to 5 mg/kg/day after 2 weeks by qPCR analysis relative to vehicle-treated control; format: organism-based; settings: in vivo, 336 h
[12] = system: Rattus norvegicus; test: Toxicity in Sprague-Dawley rat assessed as effect on aorta BMP-7 mRNA expression at 1 to 5 mg/kg/day after 2 weeks by qPCR analysis relative to vehicle-treated control; format: organism-based; settings: in vivo, 336 h
[13] = system: Rattus norvegicus; test: Toxicity in Sprague-Dawley rat assessed as effect on aorta BMP-4 mRNA expression at 1 to 5 mg/kg/day after 2 weeks by qPCR analysis relative to vehicle-treated control; format: organism-based; settings: in vivo, 336 h
[14] = system: Rattus norvegicus; test: Toxicity in Sprague-Dawley rat assessed as effect on aorta BMP-2 mRNA expression at 1 to 5 mg/kg/day after 2 weeks by qPCR analysis relative to vehicle-treated control; format: organism-based; settings: in vivo, 336 h
[15] = system: Rattus norvegicus; test: Osteogenic activity in Sprague-Dawley rat femur drill-hole fracture model assessed as decrease in structure model index at 1 to 5 mg/kg/day after 2 weeks by micro-CT method relative to vehicle-treated control; format: functional, organism-based
Summary of the method: (§2)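 Same rat femoral drill-hole model: 10 rats/group, 1.0 or 5.0 mg·kg⁻¹·day⁻¹ or gum acacia vehicle for 2 weeks starting the day after injury. Femurs taken at autopsy; μCT of the drill-hole gives BV/TV, Tb.N, Tb.Th, Tb.Sp, Conn.Dens and SMI. Mean ± SEM.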

[16] = system: Rattus norvegicus; test: Osteogenic activity in Sprague-Dawley rat femur drill-hole fracture model assessed as decrease in trabecular spacing at 1 to 5 mg/kg/day after 2 weeks by micro-CT method relative to vehicle-treated control; format: functional, organism-based; summary of the method: as §2
[17] = system: Rattus norvegicus; test: Osteogenic activity in Sprague-Dawley rat femur drill-hole fracture model assessed as increase in connection density at 1 to 5 mg/kg/day after 2 weeks by micro-CT method relative to vehicle-treated control; format: functional, organism-based; summary of the method: as §2
[18] = system: Rattus norvegicus; test: Osteogenic activity in Sprague-Dawley rat femur drill-hole fracture model assessed as increase in trabecular thickness at 1 to 5 mg/kg/day after 2 weeks by micro-CT method relative to vehicle-treated control; format: functional, organism-based; summary of the method: as §2
[19] = system: Rattus norvegicus; test: Osteogenic activity in Sprague-Dawley rat femur drill-hole fracture model assessed as increase in trabecular number at 1 to 5 mg/kg/day after 2 weeks by micro-CT method relative to vehicle-treated control; format: functional, organism-based; summary of the method: as §2
[20] = system: Rattus norvegicus; test: Osteogenic activity in Sprague-Dawley rat femur drill-hole fracture model assessed as increase in bone volume/trabecular volume at 1 to 5 mg/kg/day after 2 weeks by micro-CT method relative to vehicle-treated control; format: functional, organism-based; summary of the method: as §2
[21] = system: Rattus norvegicus; test: Osteogenic activity in Sprague-Dawley rat femur drill-hole fracture model assessed as bone formation at 5 mg/kg/day after 2 weeks by calcein labeling-based confocal microscopy relative to vehicle-treated control; format: functional
Summary of the method: (§3)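 Bilateral femoral diaphysis drill-hole (0.8 mm bit, 2 cm above knee) in rats, 10 per group. Daily dosing at 1.0 or 5.0 mg·kg⁻¹·day⁻¹, or gum acacia/water vehicle, from the day after injury for 2 weeks. Calcein 20 mg/kg i.p. given 2 days before autopsy. Acrylic-embedded 50 μm sections imaged by confocal microscopy; calcein intensity quantified. Mean ± SEM.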

[22] = system: Rattus norvegicus; test: Osteogenic activity in Sprague-Dawley rat femur drill-hole fracture model assessed as bone formation at 1 mg/kg/day after 2 weeks by calcein labeling-based confocal microscopy relative to vehicle-treated control; format: functional; summary of the method: as §3
[23] = species: Rattus norvegicus; test: Osteogenic activity in Sprague-Dawley rat femur drill-hole fracture model assessed as increase in osteoblast formation after 2 weeks by calcein labeling-based confocal microscopy relative to vehicle-treated control; format: functional, organism-based; summary of the method: as §3
[24] = species: Rattus norvegicus; test: Osteogenic activity in Sprague-Dawley rat femur drill-hole fracture model assessed as increase in callus regeneration after 2 weeks by calcein labeling-based confocal microscopy relative to vehicle-treated control; format: functional, organism-based; summary of the method: as §3
[25] = species: Rattus norvegicus; test: Osteogenic activity in Sprague-Dawley rat femur drill-hole fracture model assessed as increase in osteoblast recruitment after 2 weeks by calcein labeling-based confocal microscopy relative to vehicle-treated control; format: functional, organism-based; summary of the method: as §3
[26] = system: Calvarial osteoblast; test: Induction of […] mRNA expression in Sprague-Dawley rat calvarial osteoblasts at 10 nM after 72 hrs by qPCR analysis in presence of noggin; format: functional, cell-based
Summary of the method: (§4)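 Rat calvarial osteoblasts treated for 72 h with 10 nM compound, 100 ng/mL BMP-2 and 50 ng/mL noggin, alone or combined. Runx-2 and osteocalcin mRNA measured by qPCR. Data are mean ± SEM from three independent experiments.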

[27] = system: Calvarial osteoblast; test: Induction of Runx-2 mRNA expression in Sprague-Dawley rat calvarial osteoblasts at 10 nM after 72 hrs by qPCR analysis in presence of noggin; format: functional, cell-based; summary of the method: as §4
[28] = system: Calvarial osteoblast; test: Induction of type 1 collagen mRNA expression in Sprague-Dawley rat calvarial osteoblasts at 10 nM by qPCR analysis; format: functional, cell-based; settings: TDE = time-dependent effect
Summary of the method: (§5)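 Primary calvarial osteoblasts from pooled 1–2-day-old Sprague–Dawley rat pups (both sexes), released by sequential Dispase/collagenase P digestion at 37 °C. Cells kept in osteoblast differentiation medium with 10 nM compound or vehicle and sampled at several time points (24 h up to 72 h) for qPCR. Results given as fold change, mean ± SEM, triplicate.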

[29] = system: Calvarial osteoblast; test: Induction of […] mRNA expression in Sprague-Dawley rat calvarial osteoblasts at 10 nM by qPCR analysis; format: functional, cell-based; settings: TDE = time-dependent effect; summary of the method: as §5
[30] = system: Calvarial osteoblast; test: Induction of BMP-2 mRNA expression in Sprague-Dawley rat calvarial osteoblasts at 10 nM by qPCR analysis; format: functional, cell-based; settings: TDE = time-dependent effect; summary of the method: as §5
[31] = system: Calvarial osteoblast; test: Induction of Runx mRNA expression in Sprague-Dawley rat calvarial osteoblasts at 10 nM by qPCR analysis; format: functional, cell-based; settings: TDE = time-dependent effect; summary of the method: as §5
[32] = system: Calvarial osteoblast; test: Induction of mineralization in Sprague-Dawley rat calvarial osteoblasts assessed as increase of mineralized nodule formation at 10 nM after 21 days by Alizarin Red S staining relative to vehicle-treated control; format: functional, cell-based
Summary of the method: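 Rat calvarial osteoblasts grown to 80% confluence, then plated at 25 000 cells/well in differentiation medium (growth medium plus 50 μg/mL ascorbic acid and […]) with 10 nM compound or vehicle. Medium changed every other day for 21 days. Cells fixed in 4% paraformaldehyde and stained with 40 mM Alizarin Red S (pH 4.5). Dye extracted with 10% acetic acid at 85 °C, neutralized, OD 405 nm read.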

O=C(O)c1ccccc1C(=O)NC(Cc1ccccc1)C(=O)NCCc1ccccc1 (stereo not drawn)
Activity [1]: Active | Activity [2]: 132% | Activity [3]: 166.11% | Activity [4]: 114.24% | Activity [5]: 122.8% | Activity [6]: 111%

O=C(O)c1ccccc1C(=O)NC(Cc1ccccc1)C(=O)NCC(OCc1ccccc1)c1ccccc1 (stereo not drawn)
Activity [2]: 93.6% | Activity [3]: 117.2% | Activity [4]: 101.32% | Activity [5]: 107.27% | Activity [6]: 87.8%

O=C(OC(CN(Cc1ccccc1)C(=O)C(Cc1ccccc1)NC(=O)c1ccccc1C(=O)O)c1ccccc1)c1ccccc1 (stereo not drawn)
Activity [2]: 112% | Activity [3]: 103.15% | Activity [4]: 103.15% | Activity [5]: 107.69% | Activity [6]: 98.4%

Cc1ccc(S(=O)(=O)OC(CNC(=O)C(Cc2ccccc2)NC(=O)c2ccccc2C(=O)O)c2ccccc2)cc1 (stereo not drawn)
Activity [2]: 104% | Activity [3]: 114.88% | Activity [4]: 111.78% | Activity [5]: 131.75% | Activity [6]: 119%

O=C(O)c1ccccc1C(=O)NC(Cc1ccccc1)C(=O)N(Cc1ccccc1)CC(O)c1ccccc1 (stereo not drawn)
inhibition [7]: inactive | inhibition [8]: Dose-dependent effect | Activity [9]: Non-toxic | Activity [10]: Non-toxic | Activity [11]: Non-toxic | Activity [12]: Non-toxic | Activity [13]: Non-toxic | Activity [14]: Non-toxic | Activity [15]: Active | Activity [16]: Active | Activity [17]: Active | Activity [18]: Active | Activity [19]: Active | Activity [20]: Active | fold change (FC) [21]: 3.12 | fold change (FC) [22]: 2.16 | Activity [23]: Dose-dependent effect | Activity [24]: Dose-dependent effect | Activity [25]: Dose-dependent effect | Activity [26]: inactive | Activity [27]: inactive | Activity [28]: tde | Activity [29]: tde | Activity [30]: tde | Activity [31]: tde | Activity [32]: Active | Activity [1]: Active | Activity [2]: 133% | Activity [3]: 137.2% | Activity [4]: 155.6% | Activity [5]: 159.5% | Activity [6]: 140%

CC(=O)OC(CNC(=O)C(Cc1ccccc1)NC(=O)c1ccccc1C(=O)O)c1ccccc1 (stereo not drawn)
Activity [2]: 103% | Activity [3]: 96.03% | Activity [4]: 98.33% | Activity [5]: 98.67% | Activity [6]: 106%

O=C(O)c1ccccc1C(=O)NC(Cc1ccccc1)C(=O)N(Cc1ccccc1)CC(OCc1ccccc1)c1ccccc1 (stereo not drawn)
Activity [2]: 92.6% | Activity [3]: 103.27% | Activity [4]: 98.34% | Activity [5]: 100.66% | Activity [6]: 89.8%

Cc1ccc(S(=O)(=O)OC(CN(Cc2ccccc2)C(=O)C(Cc2ccccc2)NC(=O)c2ccccc2C(=O)O)c2ccccc2)cc1 (stereo not drawn)
Activity [2]: 111% | Activity [3]: 98.7% | Activity [4]: 109.39% | Activity [5]: 141.67% | Activity [6]: 122%

N#CC(CN(Cc1ccccc1)C(=O)C(Cc1ccccc1)NC(=O)c1ccccc1C(=O)O)c1ccccc1 (stereo not drawn)
Activity [2]: 92.6% | Activity [3]: 96.69% | Activity [4]: 89.28% | Activity [5]: 97.35% | Activity [6]: 83.6%

CC(=O)OC(CN(Cc1ccccc1)C(=O)C(Cc1ccccc1)NC(=O)c1ccccc1C(=O)O)c1ccccc1 (stereo not drawn)
Activity [2]: 100.6% | Activity [3]: 98.76% | Activity [4]: 83.45% | Activity [5]: 89.49% | Activity [6]: 88.7%
